Active and inactive are the calls of the source. The calls are words filed in the database; no cut-off is given here.
Experiments:
Type in all cases: functional, cell-based
[1] = biological target: Somatostatin receptor type 4 (Homo sapiens) (UniProt P31391); assay: Agonist activity against human SST4 receptor expressed in […] cells assessed as beta-galactosidase activity at 3 uM after 5 days by R-SAT assay
Urotensin-2 receptor = biological target: T1, Urotensin-2 receptor (Homo sapiens, UniProt Q9UKP6); assay: (§1) Agonist activity against human urotensin 2 receptor expressed in […] cells assessed as beta-galactosidase activity after 5 days by R-SAT assay
T1 sequence (Q9UKP6 whole entry): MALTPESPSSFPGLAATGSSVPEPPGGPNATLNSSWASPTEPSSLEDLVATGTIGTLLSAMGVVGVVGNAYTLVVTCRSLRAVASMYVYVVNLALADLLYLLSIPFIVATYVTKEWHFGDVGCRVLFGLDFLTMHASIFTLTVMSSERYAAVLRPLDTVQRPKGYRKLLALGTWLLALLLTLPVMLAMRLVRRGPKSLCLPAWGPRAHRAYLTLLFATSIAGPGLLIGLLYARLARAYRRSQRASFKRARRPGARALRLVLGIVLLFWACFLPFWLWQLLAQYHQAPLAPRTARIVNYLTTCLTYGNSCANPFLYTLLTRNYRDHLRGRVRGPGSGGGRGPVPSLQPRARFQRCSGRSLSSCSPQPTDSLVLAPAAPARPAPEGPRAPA
Outline: (§2)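 R-SAT in NIH-3T3 cells grown to 80% confluence in DMEM with 10% bovine calf serum, then transfected for 18 h with human UII receptor plus a β-galactosidase marker. Cells were frozen and thawed into DMEM with 0.4% calf serum and 30% UltraCulture, then incubated with compound for 5 days in 5% CO₂. Reporter read at 420 nm. Eight doses in triplicate, 2–5 EC₅₀ determinations, reported as mean ± SD; efficacy normalized to UII = 100%.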

[2] = biological target: Somatostatin receptor type 1 (Homo sapiens) (UniProt P30872); assay: Agonist activity against human SST1 receptor expressed in […] cells assessed as beta-galactosidase activity at 3 uM after 5 days by R-SAT assay
[3] = biological target: T2, Urotensin-2 receptor (Homo sapiens) (UniProt Q9UKP6); assay: Agonist activity against human urotensin 2 receptor expressed in […] cells assessed as beta-galactosidase activity after 5 days by R-SAT assay relative to Urotensin-2; outline: as §2
T2 sequence (whole entry): T1 sequence (Q9UKP6 whole entry)

[4] = biological target: T2, Urotensin-2 receptor (Homo sapiens); assay: as §1; outline: as §2

Chain of Somatostatin receptor type 1 (Homo sapiens) (P30872 whole entry): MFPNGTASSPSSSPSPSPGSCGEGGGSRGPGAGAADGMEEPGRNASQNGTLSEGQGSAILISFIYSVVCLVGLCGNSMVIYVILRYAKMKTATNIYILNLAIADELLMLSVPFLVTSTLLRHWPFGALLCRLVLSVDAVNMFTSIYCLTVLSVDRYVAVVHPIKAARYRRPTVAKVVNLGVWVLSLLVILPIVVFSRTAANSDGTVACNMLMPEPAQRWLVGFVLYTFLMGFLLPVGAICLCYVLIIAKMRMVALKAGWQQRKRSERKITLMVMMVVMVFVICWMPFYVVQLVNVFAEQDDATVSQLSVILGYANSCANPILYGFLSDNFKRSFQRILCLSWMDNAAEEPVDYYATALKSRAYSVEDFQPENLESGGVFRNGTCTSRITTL
Chain of Somatostatin receptor type 4 (Homo sapiens) (P31391 whole entry): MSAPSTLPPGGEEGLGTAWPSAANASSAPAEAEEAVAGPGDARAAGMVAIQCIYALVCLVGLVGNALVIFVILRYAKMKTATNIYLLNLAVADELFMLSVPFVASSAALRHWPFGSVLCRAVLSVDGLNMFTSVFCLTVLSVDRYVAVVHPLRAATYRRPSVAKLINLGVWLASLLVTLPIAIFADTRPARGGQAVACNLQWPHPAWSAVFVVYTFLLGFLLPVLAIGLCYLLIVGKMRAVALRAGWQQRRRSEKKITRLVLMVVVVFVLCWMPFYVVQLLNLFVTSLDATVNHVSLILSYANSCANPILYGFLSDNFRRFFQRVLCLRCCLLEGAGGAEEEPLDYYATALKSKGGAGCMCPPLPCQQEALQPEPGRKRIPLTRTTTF

Activity [1]	EC50 (Urotensin-2 receptor)	Activity [2]	Efficacy [3]	pEC50 [4]	Compound
31%	51.3 nM	inactive	98%		Cc1cc2c(cc1C)C(=O)OC(CCN(C)C)(c1ccc(Cl)c(Cl)c1)C2 (stereo unspecified)
			inactive	inactive	CN(C)CCC1(c2ccc(Cl)cc2)Cc2cc(-c3ccccc3)ccc2C(=O)O1 (stereo unspecified)
	2400 nM		55%		C=CCN(CC=C)c1cccc(C2(CCN(C)C)Cc3ccccc3C(=O)O2)c1 (stereo unspecified)
	148 nM		126%		Cc1cc2c(cc1C)C(=O)OC(CCN(C)C)(c1ccc3ccccc3c1)C2 (stereo unspecified)
	4170 nM		77%		C=CCN(C)CCC1(c2ccc(Cl)cc2)Cc2ccccc2C(=O)O1 (stereo unspecified)
	955 nM		165%		COc1ccc2c(c1)CC(CCN(C)C)(c1ccc(Cl)cc1)OC2=O (stereo unspecified)
	692 nM		47%		Cc1cc2c(cc1C)CC(CCN(C)C)(c1ccc(Cl)cc1)OC2 (stereo unspecified)
	3800 nM		118%		C[N+](C)(C)CCC1(c2ccc(Cl)cc2)Cc2ccccc2C(=O)O1 (stereo unspecified)
	2880 nM		149%		COc1cccc(C2(CCN(C)C)Cc3cc(C)c(C)cc3C(=O)O2)c1 (stereo unspecified)
	676 nM		172%		CN(C)CCC1(c2ccc(Cl)c(Cl)c2)Cc2ccccc2C(=O)O1 (stereo unspecified)
	263 nM		49%		Cc1cc2c(cc1C)CC(CCN(C)C)(c1ccc3ccccc3c1)OC2 (stereo unspecified)
	501 nM		110%		CN(C)CCC1(c2ccc(Cl)cc2)Cc2ccccc2CO1 (stereo unspecified)
	1150 nM		124%		CN(C)CCC1(c2ccc(Cl)cc2)Cc2ccc3ccccc3c2C(=O)O1 (stereo unspecified)
			inactive	inactive	C=CCN(CC=C)c1ccc(C2(CCN(C)C)Cc3ccccc3C(=O)O2)cc1 (stereo unspecified)
	1410 nM		50%		CN(C)CCC1(c2cccc(-c3ccccc3)c2)Cc2ccccc2C(=O)O1 (stereo unspecified)
	2950 nM		68%		CN(C)CCC1(c2cccc(Br)c2)Cc2ccccc2C(=O)O1 (stereo unspecified)
	1150 nM		54%		CN(C)CCC1(c2ccc(Oc3ccccc3)cc2)Cc2ccccc2C(=O)O1 (stereo unspecified)
			inactive	inactive	CN(C)CCC1(c2ccc(-c3ccccc3)cc2)Cc2ccccc2C(=O)O1 (stereo unspecified)
	2240 nM		145%		CC(C)N1C(=O)c2ccccc2CC1(CCN(C)C)c1ccc(Cl)cc1 (stereo unspecified)
	5250 nM		156%		COc1cc(OC)cc(C2(CCN(C)C)Cc3cc(C)c(C)cc3C(=O)O2)c1 (stereo unspecified)
	1740 nM		118%		COc1ccc2c(c1C)CC(CCN(C)C)(c1ccc(Cl)cc1)OC2=O (stereo unspecified)
	1950 nM		46%		CNCCC1(c2ccc(Cl)cc2)Cc2ccccc2C(=O)O1 (stereo unspecified)
	1170 nM		151%		COc1cccc2c1CC(CCN(C)C)(c1ccc(Cl)cc1)N(C)C2=O (stereo unspecified)
			inactive	inactive	CN(C)CCC1(c2ccc(C#Cc3ccccc3)cc2)Cc2ccccc2C(=O)O1 (stereo unspecified)
	933 nM		127%		CN(C)CCC1(c2ccc(Br)cc2)Cc2ccccc2C(=O)O1 (stereo unspecified)
	2290 nM		152%		CN(C)CCC1(c2ccc(Cl)cc2)Cc2ccccc2C(=O)N1C (stereo unspecified)
	724 nM		132%		C=CCN(CC=C)c1ccc2c(c1)CC(CCN(C)C)(c1ccc(Cl)cc1)OC2=O (stereo unspecified)

Reference: ChEMBL document CHEMBL1177636, “Optimization of isochromanone based urotensin II receptor agonists” (Bioorg Med Chem, 2010)
